# Test results reported in ChEMBL document CHEMBL1955825, “1,3-Phenylene bis(ketoacid) derivatives as inhibitors of Escherichia coli dihydrodipicolinate synthase” (Bioorg Med Chem, 2012).
# Assays:
# [1] = test system: Escherichia coli; assay: Inhibition of Escherichia coli DHDPS-catalyzed condensation of pyruvate and aspartate semi-aldehyde at 5 mM measured after 1 min by UV-spectrophotometric analysis
# Procedure, shortened: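 E. coli DHDPS in 200 mM HEPES pH 8.0 was pre-incubated 1 min with inhibitor (from 100% DMSO; final 5 mM), with a DMSO-only control. Activity was then read by the coupled DHDPR assay, following NADPH oxidation at 340 nm at 30 °C. The result is % inhibition relative to the control.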
# [2] = (§1) Inhibition of Escherichia coli DHDPS-catalyzed condensation of pyruvate and aspartate semi-aldehyde by UV-spectrophotometric analysis; conditions: read-out: Ki(app)
# Procedure, shortened: (§2)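 Time-dependent assay: DHDPS in HEPES pH 8.0 (raised to 500 mM for the acidic inhibitor) was pre-incubated with inhibitor at 0.5–25 mM. Aliquots were serially diluted before adding to substrates, and residual rate was measured by DHDPR/NADPH coupling at 340 nm at 30 °C. Decay curves of v_t/v_0 were fitted per Copeland. Ki app came from a y-intercept isotherm midpoint, and Ki* app from k_obs versus [I].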
# [3] = test system: Escherichia coli; assay: Inhibition of Escherichia coli DHDPS-catalyzed condensation of pyruvate and aspartate semi-aldehyde at 50 mM after 60 mins by UV-spectrophotometric analysis
# [4] = test system: Escherichia coli; assay: as §1; conditions: TDE = time-dependent effect; procedure, shortened: as §2
Structure (SMILES),inhibition [1] [%],inhibition [3] [%],inhibition [4],Ki [2] [µM]
COC(=O)/C(=N\O)c1cccc(/C(=N/O)C(=O)OC)c1,15,,,330
COC(=O)C(=O)c1cccc(C(=O)C(=O)OC)c1,2,,,
O=C(O)/C(=N\O)c1cccc(/C(=N/O)C(=O)O)c1,23,34,,
COC(=O)C(=O)c1cccc(C(=O)C(=O)OC)c1O,10,,tde,40

# Second part, led by results:
inhibition [1] [%],inhibition [3] [%],inhibition [4],Structure (SMILES),Ki [2] [µM]
49,,,O=C(O)C(=O)c1cccc(C(=O)C(=O)O)c1,2960
10,,tde,O=C(O)C(=O)c1cccc(C(=O)C(=O)O)c1O,290
